Among the data in ChEMBL document CHEMBL3867457, “Cytotoxic Ceanothane- and Lupane-Type Triterpenoids from the Roots of Ziziphus jujuba” (J Nat Prod, 2016) are IC50 values, retold here.

This experiment in a line: Cytotoxicity against human HepG2 cells assessed as reduction in cell viability measured after 48 hrs by MTT assay. It is filed as functional, cell-based. Conditions: HepG2, 48 h. A digest of the protocol: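 HepG2 cells grown in DMEM with 10% FBS, penicillin/streptomycin, 5% CO2, 37 °C; seeded at 5 × 10^4 cells/mL, attached 12 h. Compounds in DMSO at 1, 5, 10, 25 μM for 48 h; docetaxel positive control. MTT added for 4 h, formazan dissolved in DMSO, absorbance 550 nm. Viability relative to control wells; IC50 with 95% CI by log-concentration regression; three independent replicates.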
By IC50 is commonly meant the concentration at which inhibition is half-maximal. For `C=C(C)[C@@H]1CC[C@]2(C(=O)O)CC[C@]3(C)[C@H](CC[C@@H]4[C@@]5(C)C[C@@H](OC(=O)/C=C/c6ccc(O)cc6)[C@H](O)C(C)(C)[C@@H]5CC[C@]43C)[C@@H]12`, the IC50 was determined as 2 µM. The same measure for `C=C(C)[C@@H]1CC[C@]2(C(=O)O)CC[C@]3(C)[C@H](CC[C@@H]4[C@@]5(C)[C@@H](C(=O)OC)[C@H](OC(=O)c6ccc(O)c(OC)c6)C(C)(C)[C@@H]5CC[C@]43C)[C@@H]12`: 1.9 µM. In the case of `C=C(C)[C@@H]1CC[C@]2(C(=O)O)CC[C@]3(C)[C@H](CC[C@@H]4[C@@]5(C)[C@@H](C(=O)O)[C@H](OC(=O)c6ccc(O)c(OC)c6)C(C)(C)[C@@H]5CC[C@]43C)[C@@H]12` it was above 10 µM; in that of `C=C(C)[C@@H]1CC[C@]2(C(=O)O)CC[C@]3(C)[C@H](CC[C@@H]4[C@@]5(C)C[C@@H](OC(=O)c6ccc(O)cc6)[C@H](O)C(C)(C)[C@@H]5CC[C@]43C)[C@@H]12`, 2.9 µM. Regarding `C=C(C)[C@@H]1CC[C@]2(C(=O)O)CC[C@]3(C)[C@H](CC[C@@H]4[C@@]5(C)C[C@@H](OC(=O)/C=C\c6ccc(O)cc6)[C@H](O)C(C)(C)[C@@H]5CC[C@]43C)[C@@H]12`, the IC50 came to 2.1 µM.

`C=C(C)[C@@H]1CC[C@]2(C(=O)O)CC[C@]3(C)[C@H](CC[C@@H]4[C@@]5(C)[C@@H](C(=O)OC)[C@H](OC(=O)c6ccc(O)c(O)c6)C(C)(C)[C@@H]5CC[C@]43C)[C@@H]12`: the IC50 came to 2.8 µM. The same measure for `C=C(C)[C@@H]1CC[C@]2(C(=O)O)CC[C@]3(C)[C@H](CC[C@@H]4[C@@]5(C)[C@H](C(=O)O)[C@H](OC(=O)c6ccc(O)c(OC)c6)C(C)(C)[C@@H]5CC[C@]43C)[C@@H]12`: 3.9 µM; for `C=C(C)[C@@H]1CC[C@]2(C(=O)O)CC[C@]3(C)[C@H](CC[C@@H]4[C@@]5(C)[C@H](C(=O)O)[C@H](OC(=O)c6ccc(O)cc6)C(C)(C)[C@@H]5CC[C@]43C)[C@@H]12`: above 10 µM; for `C=C(C)[C@@H]1CC[C@]2(C(=O)O)CC[C@]3(C)[C@H](CC[C@@H]4[C@@]5(C)C[C@@H](OC(=O)c6ccccc6)[C@H](O)C(C)(C)[C@@H]5CC[C@]43C)[C@@H]12`: above 10 µM.

Consider `C=C(C)[C@@H]1CC=C2CC[C@]3(C(=O)O)[C@H](CC[C@@H]4[C@@]5(C)C=C[C@](C)(CO)[C@@H]5CC[C@]43C)[C@H]21`, for which the IC50 turned out to be 4.9 µM. The same measure for `C=C(C)[C@@H]1CC[C@]2(C(=O)O)CC[C@]3(C)[C@H](CC[C@@H]4[C@@]5(C)[C@H](C(=O)OC)[C@H](O)C(C)(C)[C@@H]5CC[C@]43C)[C@@H]12`: above 10 µM; for `C=C(C)[C@@H]1CC[C@]2(C(=O)O)CC[C@]3(C)[C@H](CC[C@@H]4[C@@]5(C)[C@@H](C(=O)O)[C@H](O)[C@](C)(CO)[C@@H]5CC[C@]43C)[C@@H]12`: above 10 µM; for `C=C(C)[C@@H]1CC[C@]2(C(=O)O)CC[C@]3(C(=O)O)[C@H](CC[C@@H]4[C@@]5(C)[C@@H](C(=O)OC)CC(C)(C)[C@@H]5CC[C@]43C)[C@@H]12`: above 10 µM. The same measure for `C=C(C)[C@@]12CC[C@@]3(CC[C@]4(C(=O)O)[C@H](CC[C@@H]5[C@@]6(C)[C@@H](C(=O)O)CC(C)(C)[C@@H]6CC[C@]54C)[C@H]31)C(=O)O2`: above 10 µM; for `C=C(C)[C@@H]1CC[C@]2(C(=O)O)CC[C@]3(C)[C@H](CC[C@@H]4[C@@]5(C)[C@@H](C(=O)O)[C@H](OC(=O)c6ccc(O)cc6)C(C)(C)[C@@H]5CC[C@]43C)[C@@H]12`: above 10 µM. In the case of `C=C(C)[C@@H]1CC[C@]2(C(=O)O)CC[C@]3(C)[C@H](CC[C@@H]4[C@@]5(C)[C@@H](C(=O)O)[C@H](OC(=O)c6ccc(O)c(O)c6)C(C)(C)[C@@H]5CC[C@]43C)[C@@H]12` it was above 10 µM. As to `C=C(C)[C@@H]1CC[C@]2(C(=O)O)CC[C@]3(C)[C@H](CC[C@@H]4[C@@]5(C)C(C=O)=CC(C)(C)[C@@H]5CC[C@]43C)[C@@H]12`, the IC50 worked out at 2 µM. In the case of `C=C(C)[C@@H]1CC[C@]2(C(=O)O)CC[C@]3(C(=O)O)[C@H](CC[C@@H]4[C@@]5(C)[C@@H](C(=O)OC)[C@H](O)C(C)(C)[C@@H]5CC[C@]43C)[C@@H]12` it was above 10 µM.

`C=C(C)[C@@H]1CC[C@]2(C(=O)O)CC[C@]3(C)[C@H](CC[C@@H]4[C@@]5(C)C[C@@H](OC(=O)c6ccc(O)c(O)c6)[C@H](O)C(C)(C)[C@@H]5CC[C@]43C)[C@@H]12`: the IC50 was above 10 µM. In the case of `C=C(C)[C@@H]1CC[C@]2(C(=O)O)CC[C@]3(C(=O)O)[C@H](CC[C@@H]4[C@@]5(C)[C@@H](C(=O)O)CC(C)(C)[C@@H]5CC[C@]43C)[C@@H]12` it was above 10 µM; in that of `C=C(C)[C@@H]1CC[C@]2(C(=O)O)CC[C@]3(C)[C@H](CC[C@@H]4[C@@]5(C)C[C@@H](O)[C@H](O)C(C)(C)[C@@H]5CC[C@]43C)[C@@H]12` [ALPHITOLIC ACID], above 10 µM; in that of `C=C(C)[C@@H]1CC[C@]2(C(=O)O)CC[C@]3(C)[C@H](CC[C@@H]4[C@@]5(C)CC[C@H](O)C(C)(C)[C@@H]5CC[C@]43C)[C@@H]12` [BETULINIC ACID], 5.9 µM. In the case of `C=C(C)[C@@H]1CC[C@]2(C(=O)O)CC[C@]3(C)[C@H](CC[C@@H]4[C@@]5(C)[C@@H](C(=O)O)[C@H](O)C(C)(C)[C@@H]5CC[C@]43C)[C@@H]12` [CEANOTHIC ACID] it was above 10 µM; in that of `CC(=O)O[C@@]12CO[C@@H]1C[C@H](O)[C@@]1(C)C(=O)[C@H](O)C3=C(C)[C@@H](OC(=O)[C@H](O)[C@@H](NC(=O)OC(C)(C)C)c4ccccc4)C[C@@](O)([C@@H](OC(=O)c4ccccc4)[C@H]21)C3(C)C` [DOCETAXEL ANHYDROUS], 8.3 µM.

As to `C=C(C)[C@@H]1CC[C@]2(C(=O)O)CC[C@]3(C)[C@H](CC[C@@H]4[C@@]5(C)[C@H](C(=O)O)[C@H](O)C(C)(C)[C@@H]5CC[C@]43C)[C@@H]12` [EPICEANOTHIC ACID], the IC50 was above 10 µM.
